Experimental data from different studies.
Compare with care: the assays were run in different laboratories.

The AUC(0-inf) of CC(C)[C@@H](CS(=O)(=O)C(C)C)N1C(=O)[C@@](C)(CC(=O)O)C[C@H](c2cccc(Cl)c2)[C@H]1c1ccc(Cl)cc1 is reported as 36.3 ng·h/mL (FVB mouse; brain; oral; 20 mg/kg; single dose).
CN(C)C(=O)c1cc2cnc(Nc3ccc(-c4ccc5c(=O)cc(N6CCOCC6)oc5c4)cc3)nc2n1C1CCCC1.Cl gave an AUC(0-inf) of 2790 ng·h/mL (BALB/c mouse; plasma; intravenous; 2 mg/kg).
With OCc1nc2ccc(NCc3ccc(C(F)(F)F)cc3)cc2[nH]1 the AUC(0-inf) was 482 ng·h/mL (male BALB/c mouse; plasma; intravenous; 1 mg/kg).
With COc1cccc2c(N3CCC(CCP(=O)(O)O)CC3)ncnc12 the AUC(0-inf) was 18300 ng·h/mL (female C57BL/6 mouse; serum; subcutaneous; 50 mg/kg).
With O=C1CCC(N2Cc3cc(C4CCN(Cc5ccccc5)CC4)ccc3C2=O)C(=O)N1 (centres unmarked) the AUC(0-inf) was 603 ng·h/mL (male CD-1 mouse; plasma; oral; 3 mg/kg).
With Cc1nc2ccc(OCc3ccc(C(F)(F)F)cc3)cc2[nH]1 the AUC(0-inf) was 3800 ng·h/mL (male BALB/c mouse; plasma; intravenous; 1 mg/kg).
The AUC(0-inf) of CCOC(=O)C1=C(CN2CCC[C@@H]2C(=O)Nc2ccc(B(O)O)cc2)NC(c2nccs2)=N[C@H]1c1ccc(F)cc1Br is reported as 723 ng·h/mL (CD-1 mouse; plasma; intravenous; 2 mg/kg).
COCC(=O)N1CCc2[nH]c3c(Cl)c(Cl)ccc3c2[C@@H]1C has an AUC(0-inf) of 8.24 µM·h (C57BL/6 mouse; blood; oral; 20 mg/kg).
CO[C@H]1/C=C/O[C@@]2(C)Oc3c(C)c(O)c4c(c3C2=O)C2=NC3(CCN(CC(C)C)CC3)NC2=C(NC(=O)/C(C)=C\C=C\[C@H](C)[C@H](O)[C@@H](C)[C@@H](O)[C@@H](C)[C@H](OC(C)=O)[C@@H]1C)C4=O has an AUC of 8070 ng·h/mL (female CD-1 mouse; plasma; intravenous; 5 mg/kg).
With Cc1ccc(CCC(=O)Nc2nnc(S(N)(=O)=O)s2)cc1 the AUC was 12.5 µM·h (male BALB/c mouse; plasma; oral; 20 mg/kg).
For NCc1cc2c(cc1F)C(=O)N(C1CCC(=O)NC1=O)C2 (centres unmarked), the AUC(0-inf) was 149 ng·h/mL (male CD-1 mouse; plasma; intravenous; 1 mg/kg).
With C[C@@H]1COCCN1c1cc(=O)n2c(n1)N(Cc1cncc(Cl)c1)[C@H](C(F)(F)F)CC2 the AUC(0-inf) was 3280 ng·h/mL (C57BL/6 mouse; plasma; intraperitoneal; 10 mg/kg; single dose).
The AUC(0-inf) of CCOC(=O)c1c(NC(=O)CNC(C)C)sc2c1CCCCC2 is reported as 19300 ng·h/mL (male mouse; plasma; intraperitoneal; 100 mg/kg; single dose).
With NCc1ccc(-c2nn(Cc3ccccc3)c3ccccc23)o1 the AUC(0-t) was 1310 ng·h/mL (male CD-1 mouse; plasma; intravenous; 5 mg/kg).
